From ChEMBL document CHEMBL3751743, “Synthesis and anti-cancer screening of novel heterocyclic-(2H)-1,2,3-triazoles as potential anti-cancer agents” (Medchemcomm, 2015)

Experiments:
Assay type in all cases: functional
[1] = Cytotoxicity against human SF539 cells after 48 hrs by SRB assay; conditions: SF-539, 48 h
Summary of the method: (§1)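 NCI-60 five-dose screen: compounds dissolved in DMSO/H2O, tested at five 10-fold dilutions (10^-4 to 10^-8 M) for 48 h. Growth measured by sulforhodamine B optical density at time zero and after 48 h drug or vehicle exposure. Percentage growth calculated relative to control. GI50 is the molar concentration giving 50% reduction in net cell growth versus day-0 cell numbers.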

[2] = Cytotoxicity against human OVCAR4 cells after 48 hrs by SRB assay; conditions: OVCAR-4, 48 h; summary of the method: as §1
[3] = Cytotoxicity against human MOLT4 cells after 48 hrs by SRB assay; conditions: MOLT-4, 48 h; summary of the method: as §1
[4] = Cytotoxicity against human OVCAR8 cells after 48 hrs by SRB assay; conditions: OVCAR-8, 48 h; summary of the method: as §1
[5] = tested on: MDA-MB-435; assay: Cytotoxicity against human MDA-MB-435 cells after 48 hrs by SRB assay; conditions: MDA-MB-435, 48 h; summary of the method: as §1
[6] = Cytotoxicity against human NCI-ADR-RES cells after 48 hrs by SRB assay; summary of the method: as §1
[7] = Cytotoxicity against human PC3 cells after 48 hrs by SRB assay; conditions: PC-3, 48 h; summary of the method: as §1
[8] = Cytotoxicity against human DU145 cells after 48 hrs by SRB assay; conditions: DU-145, 48 h; summary of the method: as §1
[9] = tested on: 786-0; assay: Cytotoxicity against human 786-0 cells after 48 hrs by SRB assay; conditions: 786-0, 48 h; summary of the method: as §1
[10] = Cytotoxicity against human IGROV1 cells after 48 hrs by SRB assay; conditions: IGROV-1, 48 h
Summary of the method: (§2)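 NCI-60 five-dose screen: compounds in DMSO/H2O tested at 10^-4 to 10^-8 M (10-fold steps) for 48 h. Cell mass read by sulforhodamine B optical density at time zero and after exposure to compound or vehicle. GI50 is the concentration giving 50% reduction in net cell growth relative to day-0 cell numbers.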

[11] = Cytotoxicity against human HL-60(TB) cells after 48 hrs by SRB assay; conditions: HL-60, 48 h; summary of the method: as §1
[12] = Cytotoxicity against human HCC2998 cells after 48 hrs by SRB assay; conditions: HCC 2998, 48 h; summary of the method: as §1
[13] = Cytotoxicity against human SW620 cells after 48 hrs by SRB assay; conditions: SW-620, 48 h; summary of the method: as §1
[14] = Cytotoxicity against human TK10 cells after 48 hrs by SRB assay; conditions: TK-10, 48 h
Summary of the method: (§3)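 NCI-60 five-dose screen. Compounds dissolved in DMSO/H2O and tested at five 10-fold dilutions (10^-4 to 10^-8 M) for 48 h. Growth read by sulforhodamine B optical density at time zero and after 48 h of exposure to compound or vehicle. Percent growth calculated against control. GI50 is the molar concentration giving 50% reduction in net cell growth relative to cell number on day 0.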

[15] = Cytotoxicity against human Caki1 cells after 48 hrs by SRB assay; conditions: CAKI-1, 48 h; summary of the method: as §1
[16] = tested on: A549; assay: Cytotoxicity against human A549 cells after 48 hrs by SRB assay; conditions: A549, 48 h; summary of the method: as §1
[17] = tested on: KM12; assay: Cytotoxicity against human KM12 cells after 48 hrs by SRB assay; conditions: KM12, 48 h; summary of the method: as §1
[18] = tested on: MDA-MB-231; assay: Cytotoxicity against human MDA-MB-231 cells after 48 hrs by SRB assay; conditions: MDA-MB-231, 48 h; summary of the method: as §1
[19] = Cytotoxicity against human UO31 cells after 48 hrs by SRB assay; conditions: UO-31, 48 h; summary of the method: as §3
[20] = tested on: SK-MEL-5; assay: Cytotoxicity against human SK-MEL-5 cells after 48 hrs by SRB assay; conditions: SK-MEL-5, 48 h; summary of the method: as §1
[21] = tested on: ACHN; assay: Cytotoxicity against human ACHN cells after 48 hrs by SRB assay; summary of the method: as §1
[22] = tested on: MCF7; assay: Cytotoxicity against human MCF7 cells after 48 hrs by SRB assay; conditions: MCF7, 48 h; summary of the method: as §1
[23] = tested on: NCI-H522; assay: Cytotoxicity against human NCI-H522 cells after 48 hrs by SRB assay; conditions: NCI-H522, 48 h; summary of the method: as §1
[24] = tested on: SK-MEL-2; assay: Cytotoxicity against human SK-MEL-2 cells after 48 hrs by SRB assay; conditions: SK-MEL-2, 48 h; summary of the method: as §1
[25] = Cytotoxicity against human RPMI8226 cells after 48 hrs by SRB assay; conditions: RPMI-8226, 48 h; summary of the method: as §1
[26] = tested on: K562; assay: Cytotoxicity against human K562 cells after 48 hrs by SRB assay; conditions: K562, 48 h; summary of the method: as §1
[27] = tested on: A498; assay: Cytotoxicity against human A498 cells after 48 hrs by SRB assay; conditions: A498, 48 h; summary of the method: as §1
[28] = tested on: NCI-H226; assay: Cytotoxicity against human NCI-H226 cells after 48 hrs by SRB assay; conditions: NCI-H226, 48 h; summary of the method: as §1
[29] = tested on: CCRF-CEM; assay: Cytotoxicity against human CCRF-CEM cells after 48 hrs by SRB assay; summary of the method: as §1
[30] = Cytotoxicity against human COLO205 cells after 48 hrs by SRB assay; conditions: COLO 205, 48 h; summary of the method: as §1
[31] = Cytotoxicity against human HOP62 cells after 48 hrs by SRB assay; conditions: HOP-62, 48 h; summary of the method: as §2
[32] = tested on: NCI-H460; assay: Cytotoxicity against human NCI-H460 cells after 48 hrs by SRB assay; conditions: NCI-H460, 48 h; summary of the method: as §1
[33] = tested on: MDA-MB-468; assay: Cytotoxicity against human MDA-MB-468 cells after 48 hrs by SRB assay; conditions: MDA-MB-468, 48 h; summary of the method: as §1
[34] = Cytotoxicity against human HCT116 cells after 48 hrs by SRB assay; conditions: HCT-116, 48 h; summary of the method: as §1
[35] = Cytotoxicity against human SKOV3 cells after 48 hrs by SRB assay; conditions: SK-OV-3, 48 h; summary of the method: as §1
[36] = Cytotoxicity against human OVCAR5 cells after 48 hrs by SRB assay; conditions: OVCAR-5, 48 h; summary of the method: as §1
[37] = Cytotoxicity against human OVCAR3 cells after 48 hrs by SRB assay; conditions: OVCAR-3, 48 h; summary of the method: as §1
[38] = Cytotoxicity against human HCT15 cells after 48 hrs by SRB assay; conditions: HCT-15, 48 h; summary of the method: as §1
[39] = Cytotoxicity against human BT549 cells after 48 hrs by SRB assay; conditions: BT-549, 48 h; summary of the method: as §1
[40] = tested on: T47D; assay: Cytotoxicity against human T47D cells after 48 hrs by SRB assay; summary of the method: as §3
[41] = tested on: SK-MEL-28; assay: Cytotoxicity against human SK-MEL-28 cells after 48 hrs by SRB assay; conditions: SK-MEL-28, 48 h; summary of the method: as §1
[42] = tested on: Malme-3M; assay: Cytotoxicity against human MALME-3M cells after 48 hrs by SRB assay; summary of the method: as §2
[43] = tested on: U-251; assay: Cytotoxicity against human U251 cells after 48 hrs by SRB assay; conditions: U-251, 48 h; summary of the method: as §3
[44] = Cytotoxicity against human UACC62 cells after 48 hrs by SRB assay; conditions: UACC-62, 48 h; summary of the method: as §3
[45] = tested on: M14; assay: Cytotoxicity against human M14 cells after 48 hrs by SRB assay; conditions: M14, 48 h; summary of the method: as §1
[46] = tested on: NCI-H23; assay: Cytotoxicity against human NCI-H23 cells after 48 hrs by SRB assay; conditions: NCI-H23, 48 h; summary of the method: as §1
[47] = Cytotoxicity against human LOXIMVI cells after 48 hrs by SRB assay; conditions: LOX IMVI; summary of the method: as §1
[48] = Cytotoxicity against human Hs 578T cells after 48 hrs by SRB assay; summary of the method: as §1
[49] = Cytotoxicity against human SF268 cells after 48 hrs by SRB assay; conditions: SF-268, 48 h; summary of the method: as §1
[50] = Cytotoxicity against human UACC257 cells after 48 hrs by SRB assay; conditions: UACC-257, 48 h; summary of the method: as §3
[51] = Cytotoxicity against human RXF393 cells after 48 hrs by SRB assay; conditions: RXF 393, 48 h; summary of the method: as §1
[52] = tested on: HT-29; assay: Cytotoxicity against human HT-29 cells after 48 hrs by SRB assay; conditions: HT-29, 48 h; summary of the method: as §1
[53] = tested on: SN12C; assay: Cytotoxicity against human SN12C cells after 48 hrs by SRB assay; summary of the method: as §1
[54] = Cytotoxicity against human SNB19 cells after 48 hrs by SRB assay; conditions: SNB-19, 48 h; summary of the method: as §1
[55] = tested on: EKVX; assay: Cytotoxicity against human EKVX cells after 48 hrs by SRB assay; summary of the method: as §2
[56] = Cytotoxicity against human SF295 cells after 48 hrs by SRB assay; conditions: SF-295, 48 h; summary of the method: as §1
[57] = Cytotoxicity against human HOP92 cells after 48 hrs by SRB assay; conditions: HOP-92, 48 h; summary of the method: as §1

COc1ccc(-c2n[nH]nc2-c2csc3ccccc23)cc1OC
GI50 [1]: 1840 nM
GI50 [2]: 6330 nM
GI50 [3]: 3050 nM
GI50 [4]: 4240 nM
GI50 [5]: 337 nM
GI50 [6]: 2390 nM
GI50 [7]: 3080 nM
GI50 [8]: 3770 nM
GI50 [9]: 3260 nM
GI50 [10]: 4210 nM
GI50 [11]: 1700 nM
GI50 [12]: 4210 nM
GI50 [13]: 3090 nM
GI50 [14]: 2980 nM
GI50 [15]: 3690 nM
GI50 [16]: 4520 nM
GI50 [17]: 2280 nM
GI50 [18]: 3210 nM
GI50 [19]: 2780 nM
GI50 [20]: 2830 nM
GI50 [21]: 3940 nM
GI50 [22]: 1450 nM
GI50 [23]: 601 nM
GI50 [24]: 1440 nM
GI50 [25]: 3640 nM
GI50 [26]: 516 nM
GI50 [27]: 2960 nM
GI50 [28]: 13200 nM
GI50 [29]: 3290 nM
GI50 [30]: 2820 nM
GI50 [31]: 2180 nM
GI50 [32]: 3560 nM
GI50 [33]: 630 nM
GI50 [34]: 2840 nM
GI50 [35]: 2370 nM
GI50 [36]: 7910 nM
GI50 [37]: 1940 nM
GI50 [38]: 1670 nM
GI50 [39]: 2170 nM
GI50 [40]: 2830 nM
GI50 [41]: 4630 nM
GI50 [42]: 13300 nM
GI50 [43]: 2190 nM
GI50 [44]: 2770 nM
GI50 [45]: 1950 nM
GI50 [46]: 3940 nM
GI50 [47]: 3040 nM
GI50 [48]: 2250 nM
GI50 [49]: 3690 nM
GI50 [50]: 10900 nM
GI50 [51]: 2110 nM
GI50 [52]: 2780 nM
GI50 [53]: 8800 nM
GI50 [54]: 4670 nM
GI50 [55]: 3420 nM
GI50 [56]: 2330 nM
GI50 [57]: 921 nM
